A selection: hits, their analogues and other compounds. The true share with any hit is near 3.5%.
RGS4 act: RGS4 potentiators or activators, primary screen, cell-based, HEK293 M3R inducible RGS4, calcium flux | B-score at 10 µM | 0.92% of 310,000 active | carbachol calcium flux Fluo4; stronger effect = lower value;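 active = B-score of the integrated calcium signal more than 4 SD below the library mean, with starting fluorescence not abnormally high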;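 also: negative B-score means reduced calcium response which marks RGS4 activation or potentiation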
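Reagent: ECmax carbachol challenge; Test system: M3R-expressing HEK293 line, RGS4 induced by doxycycline; Schedule: overnight RGS4 induction, 30 min dye load 37 °C, 20 min compound RT; Detection: calcium dye Fluo4 fluorescence; Read-out: Agonist-evoked peak-minus-minimum fluorescence over baseline, integrated ratio, B score.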
RGS4 block: RGS4 inhibitors, primary screen, cell-based, HEK293 M3R inducible RGS4, calcium flux; Fluo-4 calcium flux; stronger effect = higher value; triggered by carbachol at its EC20; B-score at 10 µM; 0.45% of 310,000 active;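 active = B-score, a plate-corrected calcium signal, over three deviations above library mean, with baseline fluorescence within five deviations of library mean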;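 also: RGS4 expression induced by doxycycline in cells with stable M3 receptor; B-score is computed from the integrated fluorescence ratio over baseline after carbachol; higher B-score means a larger calcium signal and so more RGS4 inhibition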
Target sequence (P49798 whole entry, looked up): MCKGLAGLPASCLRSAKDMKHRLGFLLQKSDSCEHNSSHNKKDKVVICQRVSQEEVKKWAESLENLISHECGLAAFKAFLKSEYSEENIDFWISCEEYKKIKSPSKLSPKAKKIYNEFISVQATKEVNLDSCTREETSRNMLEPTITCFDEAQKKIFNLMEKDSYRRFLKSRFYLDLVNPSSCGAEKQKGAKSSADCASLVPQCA
MrgX1 agonist: agonists of human MrgX1 receptor, primary screen, HEK293 cells, Fluo-4 calcium flux. B-score at 10 µM. 0.44% of 310,000 active. Fluo-4 calcium fluorescence, agonist mode; stronger effect = higher value. Mas-related G-protein coupled receptor member X1 (Homo sapiens), Q96LB2;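 active = calcium response B-score plate-corrected fluorescence ratio at least 3 library SD, with starting fluorescence B-score inside 5 SD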
Target sequence (Q96LB2 whole entry, looked up): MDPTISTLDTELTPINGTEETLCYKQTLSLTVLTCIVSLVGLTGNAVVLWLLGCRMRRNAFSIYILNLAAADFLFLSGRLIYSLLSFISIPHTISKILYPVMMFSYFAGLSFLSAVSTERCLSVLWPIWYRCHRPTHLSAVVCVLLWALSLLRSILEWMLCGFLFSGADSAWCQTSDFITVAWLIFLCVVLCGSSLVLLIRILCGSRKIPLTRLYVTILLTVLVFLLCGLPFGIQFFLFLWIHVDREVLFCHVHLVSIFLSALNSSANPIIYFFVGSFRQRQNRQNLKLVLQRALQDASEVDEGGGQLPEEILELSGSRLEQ
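Material: HEK293 cells stably expressing human MrgX1 receptor | Quantity: 15,000 cells per well | Times: Cells plated overnight, dye loaded 0.5 h 37 °C, 0.5 h room temperature | Measured by: Kinetic Fluo-4 NW fluorescence of intracellular calcium | Control set: Positive and negative controls per plate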
MrgX1 allo act: positive allosteric modulators of MrgX1, primary screen, HEK293 cells, Fluo-4 calcium flux | Mas-related G-protein coupled receptor member X1 (Homo sapiens), Q96LB2 | 0.63% of 310,000 active | FDSS; stronger effect = higher value | B-score at 10 µM;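 active = plate-corrected calcium response at least 3 library SD above typical, normal starting fluorescence, not activating the receptor alone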;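 also: compound read alongside a low EC10 to EC30 dose of BAM8-22 agonist; peak minus trough fluorescence over baseline measured at the second addition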
MrgX1 antag: antagonists of human MrgX1 receptor, primary screen, HEK293 cells, Fluo-4 calcium flux. Mas-related G-protein coupled receptor member X1 (Homo sapiens), Q96LB2. BAM8-22 antagonism; stronger effect = lower value. B-score at 10 µM. 1.3% of 310,000 active. AID 588676, 2011;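 active = calcium-response B-score plate-corrected more than 3 library SD below zero, starting fluorescence within 5 deviations, no agonist response on first addition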;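 also: peak minus trough fluorescence over baseline after final BAM8-22 challenge near maximal dose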
MrgX1 allo conf: MrgX1 positive allosteric modulators, duplicate retest, confirmation, HEK293 cells, Fluo-4 calcium flux. activation (ratio percentage), % at 10 µM. 13% of 1,200 active. shares compounds with MrgX1 allo act. Fluo-4 calcium fluorescence, FDSS;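 active = ratio at least 3 SD above the weak peptide control, stable starting fluorescence, no direct agonism earlier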;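 also: compound followed by low BAM8-22 agonist challenge near EC20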
HEK293 Ca flux: nonspecific calcium signal in parental HEK293, confirmation, counter-screen for MrgX1 antagonist project, parental HEK293 cells, Fluo-4 calcium flux; Fluo-4 calcium fluorescence, FDSS; shares compounds with MrgX1 antag; fluorescence ratio F(max-min)/F0 at 10 µM; 2% of 4,000 active; AID 624111, 2012;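 active = duplicate-averaged calcium fluorescence ratio at least three times the standard deviation of buffer wells, a nonspecific response in parental cells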
HEK293 Ca counter: calcium response in parental HEK293 cells, primary screen, counter-screen for MrgX1 allosteric activator project, cell-based, Fluo-4 calcium flux, duplicate; shares compounds with MrgX1 antag; Fluo-4 fluorescence ratio; stronger effect = higher value; fluorescence ratio F(max-min)/F0 at 10 µM; 0.4% of 4,000 active; AID 624114, 2012;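 active = calcium fluorescence ratio, averaged over duplicates, at least 3 SD of the buffer-well ratio, meaning a nonspecific response in receptor-free cells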;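 also: untransfected parental HEK293 lacking MrgX1 used as counterscreen for MrgX1 allosteric activators; fluorescence change taken during the second addition on a kinetic imager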
HEK293 Ca cntr2: calcium response in parental HEK293 cells, primary screen, counter-screen for MrgX1 agonist project, cell-based, Fluo-4 calcium flux, duplicate, agonist mode | shares compounds with MrgX1 antag | Fluo-4 calcium fluorescence (FDSS); stronger effect = higher value | fluorescence ratio F(max-min)/F0 at 10 µM | 8.7% of 4,000 active;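 active = calcium fluorescence ratio at least three times the spread of buffer wells, meaning a non-specific response in parental cells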
Hits are given with their value; - = inactive; . = not tested or not shown.

SMILES	RGS4 act	RGS4 block	MrgX1 agonist	MrgX1 allo act	MrgX1 antag	MrgX1 allo conf	HEK293 Ca flux	HEK293 Ca counter	HEK293 Ca cntr2
CC1CCC(NC(=O)C2CCN(c3c4c(nc5ncnn35)CCC4)CC2)CC1 (stereo not given)	-	-	-	-	-	.	.	.	.
c1ccc(Sc2ncnc3c2oc2ccccc23)cc1	-	-	-	12	-	22%	-	-	-
Cc1nnc(NC(=O)c2ccc(S(=O)(=O)N3CCOCC3)cc2)s1	-	-	-	9.83	-	-	-	-	-
CNC(=O)c1ccccc1Nc1ccc(SC(F)F)cc1	-	-	-	-	-	.	.	.	.
Cc1cc(C(=O)CN2C(=O)NC3(CCC(C)CC3)C2=O)c(C)n1C (stereo not given)	-	-	-	12	-	-	-	-	-
COc1cccc(CNC(=O)CCC2CCCN(C(=O)c3ccc(OC)o3)C2)c1 (stereo not given)	-	-	-	-	-	.	.	.	.
CCOc1cc(/C=C2/SC(=S)NC2=O)ccc1OC(=O)c1ccco1	-	-	-	-	-	.	.	.	.
COc1ccc(OCC(=O)N/N=C2/C=C(C)CC2)cc1	-	-	-	-	-	.	.	.	.
Cc1cc(C(=O)CCl)c(C)n1Cc1ccco1	-	-	-	7.02	-	-	-	-	-
Cn1c(=O)c2c(nc(N3CCCCCC3)n2CCSc2nc3ccccc3o2)n(C)c1=O	-	-	-	7.1	-	-	-	-	-
CCN(CC)c1ccc(/C=N/NC(=O)c2cc(C)nc3ccccc23)cc1	-	-	-	-	-	.	.	.	.
Cc1cc(C)c(S(=O)(=O)ON2C(=O)c3ccccc3C2=O)cc1C	-	-	-	-	-	.	.	.	.
S=c1nc[nH]c2c1sc1nc(N3CCOCC3)c3c(c12)CCCC3	-	-	-	7.4	-	-	-	-	-
COc1ccccc1NC(=O)CSc1nnnn1-c1ccc(C(=O)O)cc1	-	-	-	-	-	.	.	.	.
Cc1ccn2c(=O)c(C(=O)NC3CCCCC3C)c(O)nc2c1 (stereo not given)	-	-	-	9.3	-	-	-	-	-
O=C(CCNS(=O)(=O)c1ccc(Br)cc1)NC1CCCCC1	-	-	-	-	-	.	.	.	.
COC(=O)C1Cc2ccccc2CN1C(=O)CCl (stereo not given)	-	-	-	8.1	-	-	-	-	-
COc1ccc(NC(=O)c2nc[nH]c2C(=O)N2CCC(C)CC2)cc1	-	-	-	8.2	-	-	-	-	-
Cc1ccc(-n2c(COc3ccccc3)n[nH]c2=S)cc1	-	-	-	8	-	-	-	-	-
CCc1cccc(NC(=O)c2ccc(NS(=O)(=O)c3c(C)noc3C)cc2)c1	-	-	-	15	-	15%	-	-	-
CCOC(=O)c1sc(NC(=O)CSc2nc3c(cc2C#N)CCCCCC3)c(C#N)c1C	-	-	-	-	-	.	.	.	.
COc1ccc(N(CC(=O)NCC(C)C)S(=O)(=O)c2ccccc2)cc1	-	-	-	-	-	.	.	.	.

Assay outcomes from PubChem BioAssay.
